Measured values as given in ChEMBL document CHEMBL4689842, “EUbOPEN Chemogenomics Library wave 1” (2021).

Test system: HEK-293T
Assay: Multiplex assay against HEK293T;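 on Population Tubulin-Different-Phenotype (%): share of the cells with healthy nuclei that show this phenotype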
Type: toxicity, cell-based
Settings: human
In short: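 On a CQ1 microscope at 37°C and 5% CO2, live cells were imaged after compound addition. They had been stained at seeding with Hoechst33342, BioTracker Green Microtubule Cytoskeleton Dye, MitoTracker Red and Annexin V Alexa Fluor 680. CellPathfinder machine-learning gating assigned cells to Hoechst high-intensity objects or normal cells, normal cells to healthy, pyknosed or fragmented nuclei, and pyknosed cells to mitotic or apoptotic. Tubulin, mitochondrial-mass and membrane-permeability phenotypes are per cents of healthy-nucleus cells.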

[1] = 12 h, 1 µM, compound concentration 1 uM, replicate 1
[2] = 12 h, 1 µM, compound concentration 1 uM, replicate 2
[3] = 12 h, 10 µM, compound concentration 10 uM, replicate 1
[4] = 12 h, 10 µM, compound concentration 10 uM, replicate 2
[5] = 24 h, 1 µM, compound concentration 1 uM, replicate 1
[6] = 24 h, 1 µM, compound concentration 1 uM, replicate 2
[7] = 24 h, 10 µM, compound concentration 10 uM, replicate 1
[8] = 24 h, 10 µM, compound concentration 10 uM, replicate 2

COc1cc2ncnc(Nc3ccc(F)c(Cl)c3)c2cc1NC(=O)/C=C/CN1CCCCC1 [DACOMITINIB ANHYDROUS]
Population Apoptotic (%) [1]: 34%
Population Fragmented Nuclei (%) [1]: 28%
Population Healthy Nuclei (%) [1]: 32%
Population Hoechst High Intensity Objects (%) [1]: 24%
Population Membrane Permeable-Phenotype (%) [1]: 18%
Population Mitochondria Different-Phenotype (%) [1]: 41%
Population Mitotic Cells (%) [1]: 65%
Population Normal (%) [1]: 75%
Population Pyknosed Nuclei (%) [1]: 38%
Population Tubulin-Different-Phenotype (%) [1]: 72%
Total Cell Count [1]: 554
Population Apoptotic (%) [2]: 13%
Population Fragmented Nuclei (%) [2]: 5%
Population Healthy Nuclei (%) [2]: 83%
Population Hoechst High Intensity Objects (%) [2]: 4%
Population Membrane Permeable-Phenotype (%) [2]: 7%
Population Mitochondria Different-Phenotype (%) [2]: 36%
Population Mitotic Cells (%) [2]: 86%
Population Normal (%) [2]: 95%
Population Pyknosed Nuclei (%) [2]: 10%
Population Tubulin-Different-Phenotype (%) [2]: 66%
Total Cell Count [2]: 1314
Population Apoptotic (%) [3]: 14%
Population Fragmented Nuclei (%) [3]: 14%
Population Healthy Nuclei (%) [3]: 69%
Population Hoechst High Intensity Objects (%) [3]: 12%
Population Membrane Permeable-Phenotype (%) [3]: 4%
Population Mitochondria Different-Phenotype (%) [3]: 6%
Population Mitotic Cells (%) [3]: 85%
Population Normal (%) [3]: 87%
Population Pyknosed Nuclei (%) [3]: 15%
Population Tubulin-Different-Phenotype (%) [3]: 5%
Total Cell Count [3]: 670
Population Apoptotic (%) [4]: 12%
Population Fragmented Nuclei (%) [4]: 5%
Population Healthy Nuclei (%) [4]: 89%
Population Hoechst High Intensity Objects (%) [4]: 2%
Population Membrane Permeable-Phenotype (%) [4]: 2%
Population Mitochondria Different-Phenotype (%) [4]: 11%
Population Mitotic Cells (%) [4]: 87%
Population Normal (%) [4]: 97%
Population Pyknosed Nuclei (%) [4]: 5%
Population Tubulin-Different-Phenotype (%) [4]: 6%
Total Cell Count [4]: 1444
Population Apoptotic (%) [5]: 39%
Population Fragmented Nuclei (%) [5]: 27%
Population Healthy Nuclei (%) [5]: 34%
Population Hoechst High Intensity Objects (%) [5]: 22%
Population Membrane Permeable-Phenotype (%) [5]: 9%
Population Mitochondria Different-Phenotype (%) [5]: 63%
Population Mitotic Cells (%) [5]: 60%
Population Normal (%) [5]: 77%
Population Pyknosed Nuclei (%) [5]: 37%
Population Tubulin-Different-Phenotype (%) [5]: 73%
Total Cell Count [5]: 532
Population Apoptotic (%) [6]: 6%
Population Fragmented Nuclei (%) [6]: 16%
Population Healthy Nuclei (%) [6]: 79%
Population Hoechst High Intensity Objects (%) [6]: 3%
Population Membrane Permeable-Phenotype (%) [6]: 6%
Population Mitochondria Different-Phenotype (%) [6]: 13%
Population Mitotic Cells (%) [6]: 93%
Population Normal (%) [6]: 96%
Population Pyknosed Nuclei (%) [6]: 4%
Population Tubulin-Different-Phenotype (%) [6]: 54%
Total Cell Count [6]: 1906
Population Apoptotic (%) [7]: 18%
Population Fragmented Nuclei (%) [7]: 11%
Population Healthy Nuclei (%) [7]: 79%
Population Hoechst High Intensity Objects (%) [7]: 6%
Population Membrane Permeable-Phenotype (%) [7]: 10%
Population Mitochondria Different-Phenotype (%) [7]: 3%
Population Mitotic Cells (%) [7]: 81%
Population Normal (%) [7]: 94%
Population Pyknosed Nuclei (%) [7]: 9%
Population Tubulin-Different-Phenotype (%) [7]: 10%
Total Cell Count [7]: 800
Population Apoptotic (%) [8]: 4%
Population Fragmented Nuclei (%) [8]: 18%
Population Healthy Nuclei (%) [8]: 78%
Population Hoechst High Intensity Objects (%) [8]: 2%
Population Membrane Permeable-Phenotype (%) [8]: 4%
Population Mitochondria Different-Phenotype (%) [8]: 1%
Population Mitotic Cells (%) [8]: 95%
Population Normal (%) [8]: 97%
Population Pyknosed Nuclei (%) [8]: 2%
Population Tubulin-Different-Phenotype (%) [8]: 5%
Total Cell Count [8]: 2468
